Experimental data published in ChEMBL document CHEMBL1142013, “Tryptamine and homotryptamine-based sulfonamides as potent and selective inhibitors of 15-lipoxygenase” (Bioorg Med Chem Lett, 2005).

Experiments:
[1] = molecular target: T1, Polyunsaturated fatty acid lipoxygenase ALOX15 (Oryctolagus cuniculus, UniProt P12530); test: Inhibitory concentration against rabbit reticulocyte 15-lipoxygenase with substrate arachidonic acid
T1 sequence (P12530 whole entry): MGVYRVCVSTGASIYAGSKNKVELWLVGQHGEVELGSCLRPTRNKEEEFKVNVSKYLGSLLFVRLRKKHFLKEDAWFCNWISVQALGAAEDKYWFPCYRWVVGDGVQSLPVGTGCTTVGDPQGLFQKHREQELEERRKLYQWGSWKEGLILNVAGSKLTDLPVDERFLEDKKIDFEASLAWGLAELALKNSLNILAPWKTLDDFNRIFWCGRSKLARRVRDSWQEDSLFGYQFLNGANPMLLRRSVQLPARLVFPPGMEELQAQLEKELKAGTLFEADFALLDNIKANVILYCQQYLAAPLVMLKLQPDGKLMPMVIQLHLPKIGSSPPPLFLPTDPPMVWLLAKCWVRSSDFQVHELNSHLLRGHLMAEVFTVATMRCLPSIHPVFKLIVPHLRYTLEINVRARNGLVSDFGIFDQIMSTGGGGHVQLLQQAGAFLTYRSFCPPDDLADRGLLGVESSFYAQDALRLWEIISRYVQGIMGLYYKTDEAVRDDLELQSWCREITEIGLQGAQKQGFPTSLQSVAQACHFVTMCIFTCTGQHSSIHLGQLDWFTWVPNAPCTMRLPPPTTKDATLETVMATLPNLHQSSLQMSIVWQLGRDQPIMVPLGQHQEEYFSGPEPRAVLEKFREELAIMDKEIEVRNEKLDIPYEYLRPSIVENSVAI
In short: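 Purified rabbit reticulocyte 15-LO, isolated from phenylhydrazine-treated rabbits, with arachidonic acid as the substrate. IC50 comes from a colorimetric read-out in which the 15-HPETE product oxidizes Fe²⁺ under mildly acidic conditions. Many values were also verified by the spectrophotometric diene-formation rate (A₂₃₄).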

[2] = molecular target: T1, Polyunsaturated fatty acid lipoxygenase ALOX15; test: Inhibitory concentration against isolated rabbit reticulocyte 15-lipoxygenase measured in the presence of linoleic acid
In short: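 15-LO was purified from reticulocytes of phenylhydrazine-treated rabbits. Linoleic acid was the substrate. In a colorimetric assay, the 13-HPODE product oxidizes Fe²⁺ under mildly acidic conditions, and IC50 is derived from this. Many values were also checked spectrophotometrically by the rate of diene formation (A₂₃₄).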

Structure (SMILES)	IC50 [1] [nM]	IC50 [2] [nM]
CC(C)c1ccc(-c2ccc(S(=O)(=O)NCCc3c[nH]c4ccccc34)cc2)cc1	140	280
Cc1ccccc1-c1ccc(S(=O)(=O)NCCc2c[nH]c3ccccc23)cc1	460	920
CC(C)Cc1ccc(-c2ccc(S(=O)(=O)NCCc3c[nH]c4ccccc34)cc2)cc1	170	910
CCCc1ccc(S(=O)(=O)NCCc2c[nH]c3ccccc23)cc1	3200	3130
CCc1ccc(S(=O)(=O)NCCc2c[nH]c3ccccc23)cc1	> 10000	> 10000
COc1ccc(-c2[nH]c3ccccc3c2CCNS(=O)(=O)c2ccc(C)cc2)cc1	780	110
CCCCc1ccc(-c2ccc(S(=O)(=O)NCCc3c[nH]c4ccccc34)cc2)cc1	200	530
CCCCCc1ccc(S(=O)(=O)NCCc2c[nH]c3cc(C(=O)O)ccc23)cc1	> 30000	24000
CCCCCc1ccc(S(=O)(=O)NCCc2c[nH]c3ccccc23)cc1	1020	420
Cc1ccc(S(=O)(=O)NCCc2c[nH]c3ccccc23)cc1	> 10000	> 10000
CCCCc1ccc(S(=O)(=O)NCCc2c[nH]c3ccccc23)cc1	4000	3070
Cc1cccc(-c2ccc(S(=O)(=O)NCCc3c[nH]c4ccccc34)cc2)c1	320	450
CC(C)(C)c1ccc(-c2ccc(S(=O)(=O)NCCc3c[nH]c4ccccc34)cc2)cc1	230	270
CCc1ccc(-c2ccc(S(=O)(=O)NCCc3c[nH]c4ccccc34)cc2)cc1	470	260
O=S(=O)(NCCc1c[nH]c2ccccc12)c1ccc(-c2ccccc2)cc1	4200	3400
